Laboratory results reported in ChEMBL document CHEMBL1122898, “Antiulcer agents. 1. Gastric antisecretory and cytoprotective properties of substituted imidazo[1,2-a]pyridines” (1985).
The source made the active and inactive calls. No cut-off for these calls is given here.

What was measured:
Canis familiaris [1] = experiment: Inhibition of histamine stimulated gastric acid secretion in adult mongrel dogs at dose 2 mg/kg given intravenously; format: functional; conditions: Canis lupus familiaris, Stomach, route intravenous
Summary of the method: (§1)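 Dogs with Heidenhain pouches, 12–18 kg, fasted 18 h. Compound given iv in 3 mL or by gavage in 5 mL of 0.4% methylcellulose/saline, 1 h after infusion start. 30-min collections titrated. Summed 3-h AO against the same dog's control AO gives % inhibition. Usually one dog per compound.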

Rattus norvegicus [2] = experiment: Gastric antisecretory activity in the pylorus-ligated rat and the reduction in acid output was measured after 4 hr by intraperitoneal (ip) administration of 40 mg/kg dose.; format: functional
Summary of the method: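 Male Charles River CD rats, 150–200 g, fasted 24 h. Pylorus ligated under Brevital anesthesia. 40 mg/kg given ip in 2.5% Tween 80 at ligation. Stomach contents collected at 4 h and titrated with 0.1 N NaOH to pH 7.0. % inhibition from mean AO, 6 treated vs 8 control rats. Student's t test.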

Canis familiaris [3] = experiment: Inhibition of histamine stimulated gastric acid secretion in adult mongrel dogs at dose 5 mg/kg given intravenously; format: functional; conditions: Canis lupus familiaris, Stomach, route intravenous; summary of the method: as §1
Rattus norvegicus [4] = species: Rattus norvegicus; experiment: Oral gastric cytoprotective activity in the rat against ethanol-induced lesions; format: functional; conditions: Stomach
Summary of the method: (§2)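 Rats fasted and water-deprived for 20 h. Compound given orally, 1–30 mg/kg in 0.4% methylcellulose/saline, 30 min before 1 mL absolute ethanol po. Killed 1 h after ethanol. Linear hemorrhagic lesion lengths totalled per stomach, expressed as group mean. ED50 by linear regression.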

Canis familiaris [5] = experiment: Inhibition of histamine stimulated gastric acid secretion in mongrel dogs following 4 mg/kg p.o. administration.; format: functional; conditions: Canis lupus familiaris, Stomach, route oral; summary of the method: as §1
Canis familiaris [6] = experiment: Inhibition of histamine stimulated gastric acid secretion in adult mongrel dogs at dose 8 mg/kg given orally; format: functional; conditions: Canis lupus familiaris, Stomach, route oral; summary of the method: as §1
Canis familiaris [7] = experiment: Inhibition of histamine stimulated gastric acid secretion in adult mongrel dogs at dose 0.1 mg/kg given intravenously; format: functional; conditions: Canis lupus familiaris, Stomach, route intravenous; summary of the method: as §1
Rattus norvegicus [8] = species: Rattus norvegicus; experiment: Oral gastric cytoprotective activity in the rat against ethanol-induced lesions was evaluated; NA=Inactive.; format: functional, organism-based; conditions: Stomach; summary of the method: as §2
Canis familiaris [9] = species: Canis familiaris; experiment: Relative potency was calculated; value ranges from 0.1-2.1; format: functional, Canis lupus familiaris
Canis familiaris [10] = experiment: Effective dose against histamine stimulated gastric acid secretion in adult mongrel dogs given orally; value ranges from 2.1-14.0; format: functional; conditions: Canis lupus familiaris, Stomach, po
Canis familiaris [11] = experiment: Inhibition of histamine stimulated gastric acid secretion in adult mongrel dogs at dose 4 mg/kg given orally; format: functional; conditions: Canis lupus familiaris, Stomach, route oral; summary of the method: as §1
Rattus norvegicus [12] = species: Rattus norvegicus; experiment: Oral gastric cytoprotective activity in the rat against ethanol-induced lesions was evaluated; conditions: Stomach
Canis familiaris [13] = experiment: Inhibition of histamine stimulated gastric acid secretion in adult mongrel dogs at dose 1 mg/kg given intravenously; format: functional; conditions: Canis lupus familiaris, Stomach, route intravenous; summary of the method: as §1
Canis familiaris [14] = experiment: Inhibition of histamine stimulated gastric acid secretion in adult mongrel dogs at dose 2 mg/kg given orally; format: functional; conditions: Canis lupus familiaris, Stomach, route oral; summary of the method: as §1
Canis familiaris [15] = experiment: Effective dose against histamine stimulated gastric acid secretion in adult mongrel dogs given intravenously; value ranges from 0.01-1.19; format: functional; conditions: Canis lupus familiaris, Stomach, iv
Canis familiaris [16] = experiment: Effective dose against histamine stimulated gastric acid secretion in adult mongrel dogs given orally; format: functional; conditions: Canis lupus familiaris, Stomach, po

| Structure (SMILES) | inhibition in vivo at 2 mg/kg (Canis familiaris [1]) | inhibition in vivo at 40 mg/kg (Rattus norvegicus [2]) | inhibition in vivo at 5 mg/kg (Canis familiaris [3]) | ED50 (Rattus norvegicus [4]) | inhibition in vivo at 4 mg/kg (Canis familiaris [5]) | inhibition in vivo at 8 mg/kg (Canis familiaris [6]) | also measured |
| --- | --- | --- | --- | --- | --- | --- | --- |
| Cc1nc2c(OCc3ccc(C(F)(F)F)cc3)cccn2c1CC#N | 44% | 26% | 59% | 3 mg/kg | 27% | 25% | – |
| CCc1nc2c(OCc3ccccc3)cccn2c1CC#N | 95% | 91% | – | 4 mg/kg | 54% | 93% | inhibition in vivo at 0.1 mg/kg (Canis familiaris [7]): 16% |
| Cc1nc2c(OCc3ccccc3)cccn2c1C#N | – | 25% | 4% | – | – | – | ED50 (Rattus norvegicus [8]): inactive |
| Cc1nc2c(NCc3ccccc3)cccn2c1CC#N | 96% | 98% | 98% | 2 mg/kg | 35% | 75% | Relative potency (Canis familiaris [9]): 1.5; ED50 (Canis familiaris [10]): 6.7 mg/kg; inhibition in vivo at 0.1 mg/kg (Canis familiaris [7]): 85% |
| Cc1nc2c(OCc3ccccc3)cccn2c1C(=O)O | – | 0% | 4% | – | – | – | ED50 (Rattus norvegicus [8]): inactive |
| Cc1nc2c(CCc3ccccc3)cccn2c1CC#N | 92% | 99% | 96% | 7 mg/kg | – | 83% | inhibition in vivo at 0.1 mg/kg (Canis familiaris [7]): 74%; inhibition in vivo at 4 mg/kg (Canis familiaris [11]): 3% |
| [C-]#[N+]Cc1c(C)nc2c(OCc3ccccc3)cccn12 | 94% | 96% | – | – | 8% | 94% | ED50 (Rattus norvegicus [12]): 2.2 mg/kg; inhibition in vivo at 0.1 mg/kg (Canis familiaris [7]): 37% |
| Cc1nc2c(OCc3ccc(Cl)c(Cl)c3)cccn2c1CC#N | 89% | 42% | – | 6 mg/kg | 16% | 23% | – |
| Cc1nc2c(OCc3ccccc3)cccn2c1C | – | 99% | – | 10 mg/kg | 0% | 26% | inhibition in vivo at 1 mg/kg (Canis familiaris [13]): 90% |
| Cc1nc2c(OCc3ccccc3)cccn2c1CC#N | 95% | 98% | 99% | 3 mg/kg | 42% | 77% | inhibition in vivo at 2 mg/kg (Canis familiaris [14]): 20%; ED50 (Canis familiaris [10]): 4.4 mg/kg; ED50 (Canis familiaris [15]): 0.09 mg/kg; inhibition in vivo at 0.1 mg/kg (Canis familiaris [7]): 49%; inhibition in vivo at 1 mg/kg (Canis familiaris [13]): 88% |
| Cc1cc(C)c(COc2cccn3c(CC#N)c(C)nc23)c(C)c1 | 22% | 49% | 86% | – | 0% | 40% | – |
| Cc1nc2cccc(CCc3ccccc3)n2c1CC#N | – | 20% | – | 7.2 mg/kg | – | 9% | inhibition in vivo at 1 mg/kg (Canis familiaris [13]): 71% |
| Cc1nc2c(OCc3ccccc3)cccn2c1CO | 80% | 99% | 80% | 16 mg/kg | 20% | 20% | inhibition in vivo at 1 mg/kg (Canis familiaris [13]): 57% |
| Cc1nc2c(OCCc3ccccc3)cccn2c1CC#N | – | 70% | 95% | 6 mg/kg | 47% | 89% | inhibition in vivo at 2 mg/kg (Canis familiaris [14]): 0% |
| Cc1nc2c(OCc3ccsc3)cccn2c1CC#N | – | 91% | 97% | 2 mg/kg | 77% | 88% | ED50 (Canis familiaris [16]): 2.7 mg/kg; inhibition in vivo at 2 mg/kg (Canis familiaris [14]): 40%; inhibition in vivo at 0.1 mg/kg (Canis familiaris [7]): 70% |
| Cc1nc2c(CSc3ccccc3)cccn2c1C | – | 29% | – | – | – | – | ED50 (Rattus norvegicus [12]): 6.4 mg/kg; inhibition in vivo at 1 mg/kg (Canis familiaris [13]): 31% |
| Cc1nc2c(OCc3ccccc3)cccn2c1CC(=N)S | 21% | 67% | 62% | 7 mg/kg | 34% | 60% | – |
| Cc1nc2c(OCc3cccs3)cccn2c1CC#N | – | 96% | 99% | 7 mg/kg | – | 75% | inhibition in vivo at 0.1 mg/kg (Canis familiaris [7]): 26%; inhibition in vivo at 1 mg/kg (Canis familiaris [13]): 90%; inhibition in vivo at 4 mg/kg (Canis familiaris [11]): 17% |
| Cc1nc2c(N(C)Cc3ccccc3)cccn2c1CC#N | 46% | 94% | – | – | 23% | – | – |
| Cc1nc2c(OCc3ccc(F)cc3)cccn2c1CC#N | – | 99% | 95% | 5 mg/kg | 35% | 87% | – |
| N#CCc1cnc2c(OCc3ccccc3)cccn12 | 96% | 99% | – | 1 mg/kg | – | 46% | inhibition in vivo at 2 mg/kg (Canis familiaris [14]): 6%; inhibition in vivo at 1 mg/kg (Canis familiaris [13]): 52% |
| Cc1nc2c(OC(C)c3ccccc3)cccn2c1CC#N (stereo unspecified) | 78% | 96% | 97% | 3.7 mg/kg | 6% | 45% | – |
| COc1ccc(COc2cccn3c(CC#N)c(C)nc23)cc1 | 43% | 25% | – | – | 13% | 7% | – |
| Cc1nc2c(OCc3ccc(Cl)cc3)cccn2c1CC#N | 58% | 90% | 95% | 6.6 mg/kg | 56% | 70% | inhibition in vivo at 2 mg/kg (Canis familiaris [14]): 30%; inhibition in vivo at 0.1 mg/kg (Canis familiaris [7]): 29% |
| Cc1nc2c(OCc3ccccc3F)cccn2c1CC#N | – | 96% | 97% | 6 mg/kg | 34% | 65% | – |
| Cc1nc2c(OCc3ccccc3)cccn2c1CC(=O)N(C)C | – | 37% | – | – | – | – | inhibition in vivo at 1 mg/kg (Canis familiaris [13]): 16% |
| Cc1nc2c(OCc3ccc(C#N)cc3)cccn2c1CC#N | – | 69% | 71% | 8 mg/kg | 0% | 33% | – |
| CC(C)c1nc2c(OCc3ccccc3)cccn2c1CC#N | – | 72% | 96% | 5 mg/kg | 36% | 39% | – |
